# Columns and labels:
# [1] = target: T1, ATP-dependent translocase ABCB1 (Homo sapiens, UniProt P08183); assay: Reversal of Pgp-mediated DOX resistance in human SW620/AD300 cells assessed as potentiation of DOX-induced cytotoxicity by measuring inhibition of cell proliferation at 1 uM incubated for 48 hrs by SRB assay (reference value: 5.3 +/- 3 %); type: cell-based
# [2] = Cytotoxicity against human SW620/AD300 cells assessed as cell growth inhibition at 10 uM incubated for 48 hrs by SRB assay relative to control; type: cell-based; conditions: read-out: GI
# [3] = target: T1, ATP-dependent translocase ABCB1; assay: Reversal of Pgp-mediated DOX resistance in human SW620/AD300 cells assessed as potentiation of DOX-induced cytotoxicity by measuring change in DOX IC50 at 1 uM incubated for 48 hrs by SRB assay relative to DOX alone; type: cell-based; conditions: sw620/ad300, 48 h
# K562/A02 = assay: Potentiation of DOX-induced anti tumor activity against human K562/A02 cells xenografted in BALB/c mouse assessed as tumor size at 3 mg/kg, iv administered every 2 days for 14 days measured during compound dosing by caliper method (reference value: 610 mm3); type: functional
# In short: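 Mice bearing subcutaneous ABCB1-overexpressing K562/A02 xenografts treated with DOX alone, modulator alone, or combinations (verapamil as comparator) for 14 days; tumor volume measured every two days.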
# T1 sequence (P08183 whole entry): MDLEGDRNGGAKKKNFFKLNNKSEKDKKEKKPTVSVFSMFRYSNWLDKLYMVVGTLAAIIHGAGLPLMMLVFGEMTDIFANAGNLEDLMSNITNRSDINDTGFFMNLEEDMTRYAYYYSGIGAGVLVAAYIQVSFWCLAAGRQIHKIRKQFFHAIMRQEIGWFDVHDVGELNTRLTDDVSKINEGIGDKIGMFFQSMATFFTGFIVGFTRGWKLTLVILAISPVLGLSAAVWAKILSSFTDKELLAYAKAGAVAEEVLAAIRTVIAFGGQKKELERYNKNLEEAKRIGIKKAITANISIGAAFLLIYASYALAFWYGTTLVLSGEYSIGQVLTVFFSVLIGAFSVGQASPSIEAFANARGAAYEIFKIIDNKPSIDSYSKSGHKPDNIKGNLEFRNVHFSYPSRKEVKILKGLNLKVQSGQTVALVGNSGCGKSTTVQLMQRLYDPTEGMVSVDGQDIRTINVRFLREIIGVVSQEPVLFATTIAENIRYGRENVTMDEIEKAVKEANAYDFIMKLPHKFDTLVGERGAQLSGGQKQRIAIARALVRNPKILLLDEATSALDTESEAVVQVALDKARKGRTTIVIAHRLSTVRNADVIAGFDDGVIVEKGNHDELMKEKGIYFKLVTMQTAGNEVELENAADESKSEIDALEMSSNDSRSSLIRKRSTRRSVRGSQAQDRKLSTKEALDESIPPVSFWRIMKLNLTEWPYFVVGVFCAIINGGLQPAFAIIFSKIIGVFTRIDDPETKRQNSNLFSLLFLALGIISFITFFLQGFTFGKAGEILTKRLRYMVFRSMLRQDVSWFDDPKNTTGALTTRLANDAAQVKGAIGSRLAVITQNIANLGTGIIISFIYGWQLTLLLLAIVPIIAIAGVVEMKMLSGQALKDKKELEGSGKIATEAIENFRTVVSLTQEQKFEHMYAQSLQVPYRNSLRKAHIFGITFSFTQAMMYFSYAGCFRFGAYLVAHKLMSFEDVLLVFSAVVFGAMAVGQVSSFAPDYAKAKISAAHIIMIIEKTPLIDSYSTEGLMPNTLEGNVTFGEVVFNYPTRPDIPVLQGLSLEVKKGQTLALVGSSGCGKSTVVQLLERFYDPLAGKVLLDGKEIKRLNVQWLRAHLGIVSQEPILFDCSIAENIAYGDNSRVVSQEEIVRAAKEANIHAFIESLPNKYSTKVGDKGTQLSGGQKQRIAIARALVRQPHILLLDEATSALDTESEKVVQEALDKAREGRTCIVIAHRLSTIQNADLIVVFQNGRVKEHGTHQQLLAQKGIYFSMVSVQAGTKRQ
SMILES,inhibition at 1 µM [1],"inhibition at 48 h, 10 µM [2]",fold change (FC) [3],Activity (K562/A02)
COc1cc2c(cc1OC)CN(C(=O)/C=C(\C)c1c(-c3ccccc3)n(C)c3ncccc13)CC2,44%,,,
COc1cc2c(cc1OC)CN(CCc1ccc(NC(=O)C(c3c(-c4ccccc4)n(C)c4ccccc34)N3CCOCC3)cc1)CC2 (stereo not given),61.7%,42%,60.71,
COc1cc2c(cc1OC)CN(C(=O)CCc1c(-c3ccccc3)n(C)c3ncccc13)CC2,17.7%,,,
COc1cc2c(cc1OC)CN(C(=O)/C=C/c1c(-c3ccccc3)nc3ccccn13)CC2,37.5%,,,
COc1cc2c(cc1OC)CN(CCc1ccc(NC(=O)/C=C/c3ccc(Oc4cc(O)c(-c5ccccn5)c(O)c4)nc3)cc1)CC2,56.3%,,42.81,
COc1cc2c(cc1OC)CN(C(=O)/C=C/c1c3n(c4ccccc14)C(C1CCCCC1)Oc1ccccc1-3)CC2 (stereo not given),40.1%,,,
COc1cc2c(cc1OC)CN(C(=O)/C(F)=C/c1c(-c3ccccc3)n(C)c3ncccc13)CC2,12.2%,,,
COc1cc2c(cc1OC)CN(CCc1ccc(NC(=O)/C=C/c3cccc(Oc4ccc(-c5ccccn5)cc4)n3)cc1)CC2,60.2%,,33.73,
COc1cc2c(cc1OC)CN(CCc1ccc(NC(=O)/C=C/c3ccc(Oc4ccc(-c5ccccn5)c(F)c4)nc3)cc1)CC2,49.8%,,,
COc1cc2c(cc1OC)CN(CCc1ccc(NC(=O)/C=C/c3ccc(Oc4ccc(-c5ccccn5)cc4C)nc3)cc1)CC2,55.1%,,45.12,
COc1ccc2c(C)c(CC(=O)Nc3ccc(CCN4CCc5cc(OC)c(OC)cc5C4)cc3)c(=O)oc2c1,50.5%,,16.95,
COc1cc2c(cc1OC)CN(CCc1ccc(NC(=O)/C=C/c3c(-c4ccccc4)oc4ccccc4c3=O)cc1)CC2,55.2%,,24.55,
COc1cc2c(cc1OC)CN(CCc1ccc(NC(=O)/C=C/c3ccc(Oc4ccc(-c5ccccn5)cc4Br)nc3)cc1)CC2,60.1%,,47.7,
COc1cc2c(cc1OC)CN(CCc1ccc(NC(=O)/C=C/c3ccc(Oc4ccc(-c5cccnc5)cc4)nc3)cc1)CC2,62.6%,13.9%,85.62,
COc1cc2c(cc1OC)CN(S(=O)(=O)/C=C/c1c(-c3ccccc3)n(C)c3ccccc13)CC2,25.4%,,,
COc1cc2c(cc1OC)CN(C(=O)/C=C(/c1c(-c3ccccc3)n(C)c3ncccc13)C(F)(F)F)CC2,32.5%,,,
COc1cc2c(cc1OC)CN(C(=O)/C=C/c1c3n(c4ccccc14)C(c1cccs1)Oc1ccccc1-3)CC2 (stereo not given),44.3%,,,
Cn1c(-c2ccccc2)c(/C=C/C(=O)NN2C(=O)c3ccccc3C2=O)c2cccnc21,18.9%,,,
COc1cc2c(cc1OC)CN(CCc1ccc(NC(=O)/C=C/c3ccc(Oc4cccc(-c5ccccn5)c4)nc3)cc1)CC2,56.5%,,44.52,
COc1ccc(-c2nnc(/C=C/c3c(-c4ccccc4)n(C)c4ncccc34)o2)cc1OC,15.1%,,,
COc1ccc(CN2CC(c3c(-c4ccccc4)n(C)c4ncccc34)=CC2=O)cc1OC,20.7%,,,
COc1cc2c(cc1OC)CN(CCc1ccc(NC(=O)/C=C/c3cc(-c4ccccn4)cc(C)c3Oc3ccccn3)cc1)CC2,64%,17%,60.71,
COc1ccc(C(=O)NN2CC(c3c(-c4ccccc4)n(C)c4ncccc34)=CC2=O)cc1OC,14%,,,

SMILES,inhibition at 1 µM [1],"inhibition at 48 h, 10 µM [2]",fold change (FC) [3],Activity (K562/A02)
COc1cc2c(cc1OC)CN(S(=O)(=O)/C=C/c1c(-c3ccccc3)n(C)c3ncccc13)CC2,37.9%,,,
COc1cc2c(cc1OC)CN(CCc1ccc(NC(=O)/C=C/c3ccc(Oc4ccc(-c5ccccn5)c(O)c4)nc3)cc1)CC2,56.4%,,40.72,
Cn1c(-c2ccccc2)c(/C=C/C(=O)Nc2nc3ccccc3s2)c2cccnc21,44.7%,,,
COc1cc2c(cc1OC)CN(CCc1ccc(NC(=O)c3ccc(Oc4ccc(-c5ccccn5)cc4)nc3)cc1)CC2,36.1%,,,
COc1ccc(NC(=O)NC(=O)/C=C/c2c(-c3ccccc3)n(C)c3ncccc23)cc1OC,23.3%,,,
COc1cc2c(cc1OC)CN(CCc1ccc(NC(=O)/C=C/c3ccc(Oc4ccc(-c5ccccn5)c(C)c4)nc3)cc1)CC2,58.2%,17.1%,68.14,
COc1cc2c(cc1OC)CN(C(=O)/C=C/c1ccc(Oc3ccc(-c4ccccn4)cc3)nc1)CC2,26.7%,,,
COc1cc2c(cc1OC)CN(CCc1ccc(NC(=O)/C=C/c3ccc(Oc4ccc(-c5ccccn5)c(C#N)c4)nc3)cc1)CC2,58.3%,13.9%,54.74,
COc1cc2c(cc1OC)CN(C(=O)/C=C/c1nc(-c3ccccn3)n(C)c1-c1ccccc1)CC2,28.2%,,,
COc1cc2c(cc1OC)CN(C(=O)/C=C/c1c(-c3ccccc3)n(C)c3ncccc13)CC2,40%,,,
COc1cc2c(cc1OC)CN(CCc1ccc(NC(=O)C3CC3c3ccc(Oc4ccc(-c5ccccn5)cc4)nc3)cc1)CC2 (stereo not given),59%,,43.93,
COc1cc2c(cc1OC)CN(CCc1ccc(NC(=O)C(O)c3c(-c4ccccc4)n(C)c4ccccc34)cc1)CC2 (stereo not given),55.3%,,30.35,
COc1cc2c(cc1OC)CN(CCc1ccc(NC(=O)/C=C/c3ccc(Oc4ccc(-c5ccccn5)cc4)nc3)cc1)CC2,41.8%,,,
COc1cc2c(cc1OC)CN(CCc1ccc(NC(=O)/C=C/c3c(-c4ccccc4)n(C)c4ncccc34)cc1)CC2,63%,,40.72,
COc1cc2c(cc1OC)CN(CCc1ccc(NC(=O)/C=C/c3ccc(Oc4ccc(-c5ccccn5)cc4I)nc3)cc1)CC2,59.2%,,43.93,
COc1cc2c(cc1OC)CN(C(=O)/C=C/c1c3n(c4ncccc14)CCc1ccccc1-3)CC2,45.4%,,,
[2H]c1c([2H])c(-c2ccccn2)c([2H])c([2H])c1Oc1ccc(/C=C/C(=O)Nc2ccc(CCN3CCc4cc(OC)c(OC)cc4C3)cc2)cn1,49.5%,,,
COc1cc2c(cc1OC)CN(C(=O)/C=C/c1c3n(c4ccccc14)C(c1ccccc1)Oc1ccccc1-3)CC2 (stereo not given),41.4%,,,
Cn1c(-c2ccccc2)c(/C=C/C(=O)NN2Cc3ccccc3C2=O)c2cccnc21,18.5%,,,
COc1cc2c(cc1OC)CN(C(=O)/C=C/c1c3n(c4ncccc14)Cc1ccccc1-3)CC2,22.9%,,,
COc1cc2c(cc1OC)CN(CCc1ccc(NC(=O)/C=C/c3ccc(Oc4c(I)cc(-c5ccccn5)cc4I)nc3)cc1)CC2,53.2%,,28.3,
COc1ccc(C(=O)NNC(=O)/C=C/c2c(-c3ccccc3)n(C)c3ncccc23)cc1OC,10.9%,,,
COc1ccc(CCN(C)CCCC(C#N)(c2ccc(OC)c(OC)c2)C(C)C)cc1OC (stereo not given),26.1%,,,508 mm3
